Laboratory results reported in ChEMBL document CHEMBL5058577, “EUbOPEN Chemogenomics Library 2 (Multiplex)” (2022).

Test system: HEK-293T
Assay: Multiplex assay against HEK293T
Format: toxicity, cell-based
Details: human
Method in brief: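 On a CQ1 microscope at 37°C and 5% CO2, live cells were imaged after compound addition. They had been stained at seeding with Hoechst33342, BioTracker Green Microtubule Cytoskeleton Dye, MitoTracker Red and Annexin V Alexa Fluor 680. CellPathfinder machine-learning gating assigned cells to Hoechst high-intensity objects or normal cells, normal cells to healthy, pyknosed or fragmented nuclei, and pyknosed cells to mitotic or apoptotic. Tubulin, mitochondrial-mass and membrane-permeability phenotypes are per cents of healthy-nucleus cells.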

[1] = 12 h, 1 µM, compound concentration 1 uM, replicate 1
[2] = 12 h, 1 µM, compound concentration 1 uM, replicate 2
[3] = 12 h, 10 µM, compound concentration 10 uM, replicate 1
[4] = 12 h, 10 µM, compound concentration 10 uM, replicate 2
[5] = 24 h, 1 µM, compound concentration 1 uM, replicate 1
[6] = 24 h, 1 µM, compound concentration 1 uM, replicate 2
[7] = 24 h, 10 µM, compound concentration 10 uM, replicate 1
[8] = 24 h, 10 µM, compound concentration 10 uM, replicate 2
[9] = 48 h, 1 µM, compound concentration 1 uM, replicate 1
[10] = 48 h, 1 µM, compound concentration 1 uM, replicate 2
[11] = 48 h, 10 µM, compound concentration 10 uM, replicate 1
[12] = 48 h, 10 µM, compound concentration 10 uM, replicate 2

Compound: COc1ccc2c(c1)C(C(=O)N(Cc1ccc(N(C)C)cc1)c1ccc(C(C)C)cc1)CCC2.Cl (stereo not drawn)
- Population Apoptotic (%) [1]: 30%
- Population Fragmented Nuclei (%) [1]: 6%
- Population Healthy Nuclei (%) [1]: 80%
- Population Hoechst High Intensity Objects (%) [1]: 7%
- Population Membrane Permeable-Phenotype (%) [1]: 0%
- Population Mitochondria Different-Phenotype (%) [1]: 39%
- Population Mitotic Cells (%) [1]: 70%
- Population Normal (%) [1]: 92%
- Population Pyknosed Nuclei (%) [1]: 13%
- Population Tubulin-Different-Phenotype (%) [1]: 27%
- Total Cell Count [1]: 413
- Population Apoptotic (%) [2]: 43%
- Population Fragmented Nuclei (%) [2]: 5%
- Population Healthy Nuclei (%) [2]: 79%
- Population Hoechst High Intensity Objects (%) [2]: 4%
- Population Mitochondria Different-Phenotype (%) [2]: 61%
- Population Mitotic Cells (%) [2]: 56%
- Population Normal (%) [2]: 95%
- Population Pyknosed Nuclei (%) [2]: 14%
- Population Tubulin-Different-Phenotype (%) [2]: 23%
- Total Cell Count [2]: 330
- Population Apoptotic (%) [3]: 60%
- Population Fragmented Nuclei (%) [3]: 9%
- Population Healthy Nuclei (%) [3]: 78%
- Population Hoechst High Intensity Objects (%) [3]: 10%
- Population Membrane Permeable-Phenotype (%) [3]: 0%
- Population Mitochondria Different-Phenotype (%) [3]: 60%
- Population Mitotic Cells (%) [3]: 39%
- Population Normal (%) [3]: 89%
- Population Pyknosed Nuclei (%) [3]: 11%
- Population Tubulin-Different-Phenotype (%) [3]: 64%
- Total Cell Count [3]: 383
- Population Apoptotic (%) [4]: 63%
- Population Fragmented Nuclei (%) [4]: 4%
- Population Healthy Nuclei (%) [4]: 77%
- Population Hoechst High Intensity Objects (%) [4]: 6%
- Population Mitochondria Different-Phenotype (%) [4]: 75%
- Population Mitotic Cells (%) [4]: 36%
- Population Normal (%) [4]: 93%
- Population Pyknosed Nuclei (%) [4]: 17%
- Population Tubulin-Different-Phenotype (%) [4]: 57%
- Total Cell Count [4]: 361
- Population Apoptotic (%) [5]: 31%
- Population Fragmented Nuclei (%) [5]: 9%
- Population Healthy Nuclei (%) [5]: 81%
- Population Hoechst High Intensity Objects (%) [5]: 3%
- Population Membrane Permeable-Phenotype (%) [5]: 0%
- Population Mitochondria Different-Phenotype (%) [5]: 20%
- Population Mitotic Cells (%) [5]: 68%
- Population Normal (%) [5]: 96%
- Population Pyknosed Nuclei (%) [5]: 8%
- Population Tubulin-Different-Phenotype (%) [5]: 13%
- Total Cell Count [5]: 567
- Population Apoptotic (%) [6]: 60%
- Population Fragmented Nuclei (%) [6]: 7%
- Population Healthy Nuclei (%) [6]: 79%
- Population Hoechst High Intensity Objects (%) [6]: 6%
- Population Mitochondria Different-Phenotype (%) [6]: 33%
- Population Mitotic Cells (%) [6]: 40%
- Population Normal (%) [6]: 93%
- Population Pyknosed Nuclei (%) [6]: 13%
- Population Tubulin-Different-Phenotype (%) [6]: 11%
- Total Cell Count [6]: 399
- Population Apoptotic (%) [7]: 35%
- Population Fragmented Nuclei (%) [7]: 9%
- Population Healthy Nuclei (%) [7]: 73%
- Population Hoechst High Intensity Objects (%) [7]: 10%
- Population Membrane Permeable-Phenotype (%) [7]: 1%
- Population Mitochondria Different-Phenotype (%) [7]: 51%
- Population Mitotic Cells (%) [7]: 64%
- Population Normal (%) [7]: 89%
- Population Pyknosed Nuclei (%) [7]: 17%
- Population Tubulin-Different-Phenotype (%) [7]: 70%
- Total Cell Count [7]: 409
- Population Apoptotic (%) [8]: 45%
- Population Fragmented Nuclei (%) [8]: 7%
- Population Healthy Nuclei (%) [8]: 76%
- Population Hoechst High Intensity Objects (%) [8]: 6%
- Population Membrane Permeable-Phenotype (%) [8]: 0%
- Population Mitochondria Different-Phenotype (%) [8]: 60%
- Population Mitotic Cells (%) [8]: 55%
- Population Normal (%) [8]: 93%
- Population Pyknosed Nuclei (%) [8]: 16%
- Population Tubulin-Different-Phenotype (%) [8]: 60%
- Total Cell Count [8]: 389
- Population Apoptotic (%) [9]: 20%
- Population Fragmented Nuclei (%) [9]: 12%
- Population Healthy Nuclei (%) [9]: 80%
- Population Hoechst High Intensity Objects (%) [9]: 1%
- Population Membrane Permeable-Phenotype (%) [9]: 1%
- Population Mitochondria Different-Phenotype (%) [9]: 10%
- Population Mitotic Cells (%) [9]: 79%
- Population Normal (%) [9]: 98%
- Population Pyknosed Nuclei (%) [9]: 6%
- Population Tubulin-Different-Phenotype (%) [9]: 10%
- Total Cell Count [9]: 968
- Population Apoptotic (%) [10]: 46%
- Population Healthy Nuclei (%) [10]: 81%
- Population Hoechst High Intensity Objects (%) [10]: 4%
- Population Membrane Permeable-Phenotype (%) [10]: 0%
- Population Mitochondria Different-Phenotype (%) [10]: 17%
- Population Mitotic Cells (%) [10]: 53%
- Population Normal (%) [10]: 95%
- Population Tubulin-Different-Phenotype (%) [10]: 15%
- Total Cell Count [10]: 631
- Population Apoptotic (%) [11]: 59%
- Population Fragmented Nuclei (%) [11]: 15%
- Population Healthy Nuclei (%) [11]: 75%
- Population Hoechst High Intensity Objects (%) [11]: 9%
- Population Membrane Permeable-Phenotype (%) [11]: 6%
- Population Mitochondria Different-Phenotype (%) [11]: 25%
- Population Mitotic Cells (%) [11]: 40%
- Population Normal (%) [11]: 90%
- Population Pyknosed Nuclei (%) [11]: 9%
- Population Tubulin-Different-Phenotype (%) [11]: 53%
- Total Cell Count [11]: 558
- Population Apoptotic (%) [12]: 36%
- Population Fragmented Nuclei (%) [12]: 11%
- Population Healthy Nuclei (%) [12]: 79%
- Population Hoechst High Intensity Objects (%) [12]: 3%
- Population Membrane Permeable-Phenotype (%) [12]: 2%
- Population Mitochondria Different-Phenotype (%) [12]: 24%
- Population Mitotic Cells (%) [12]: 63%
- Population Normal (%) [12]: 96%
- Population Pyknosed Nuclei (%) [12]: 8%
- Population Tubulin-Different-Phenotype (%) [12]: 50%
- Total Cell Count [12]: 482

Compound: Cc1nc2ccc(Oc3ccc(F)cc3)cc2c(=O)n1C[C@H]1CCCN(C(C)C)C1.Cl
- Population Apoptotic (%) [1]: 40%
- Population Fragmented Nuclei (%) [1]: 7%
- Population Healthy Nuclei (%) [1]: 80%
- Population Hoechst High Intensity Objects (%) [1]: 6%
- Population Membrane Permeable-Phenotype (%) [1]: 0%
- Population Mitochondria Different-Phenotype (%) [1]: 50%
- Population Mitotic Cells (%) [1]: 60%
- Population Normal (%) [1]: 93%
- Population Pyknosed Nuclei (%) [1]: 11%
- Population Tubulin-Different-Phenotype (%) [1]: 42%
- Total Cell Count [1]: 381
- Population Apoptotic (%) [2]: 61%
- Population Fragmented Nuclei (%) [2]: 5%
- Population Healthy Nuclei (%) [2]: 70%
- Population Hoechst High Intensity Objects (%) [2]: 27%
- Population Mitochondria Different-Phenotype (%) [2]: 69%
- Population Mitotic Cells (%) [2]: 38%
- Population Normal (%) [2]: 72%
- Population Pyknosed Nuclei (%) [2]: 24%
- Population Tubulin-Different-Phenotype (%) [2]: 34%
- Total Cell Count [2]: 204
- Population Apoptotic (%) [3]: 54%
- Population Fragmented Nuclei (%) [3]: 7%
- Population Healthy Nuclei (%) [3]: 78%
- Population Hoechst High Intensity Objects (%) [3]: 17%
- Population Membrane Permeable-Phenotype (%) [3]: 0%
- Population Mitochondria Different-Phenotype (%) [3]: 81%
- Population Mitotic Cells (%) [3]: 45%
- Population Normal (%) [3]: 82%
- Population Pyknosed Nuclei (%) [3]: 13%
- Population Tubulin-Different-Phenotype (%) [3]: 76%
- Total Cell Count [3]: 405
- Population Apoptotic (%) [4]: 61%
- Population Fragmented Nuclei (%) [4]: 8%
- Population Healthy Nuclei (%) [4]: 74%
- Population Hoechst High Intensity Objects (%) [4]: 20%
- Population Mitochondria Different-Phenotype (%) [4]: 94%
- Population Mitotic Cells (%) [4]: 38%
- Population Normal (%) [4]: 79%
- Population Pyknosed Nuclei (%) [4]: 17%
- Population Tubulin-Different-Phenotype (%) [4]: 73%
- Total Cell Count [4]: 310
- Population Apoptotic (%) [5]: 31%
- Population Fragmented Nuclei (%) [5]: 11%
- Population Healthy Nuclei (%) [5]: 80%
- Population Hoechst High Intensity Objects (%) [5]: 4%
- Population Membrane Permeable-Phenotype (%) [5]: 0%
- Population Mitochondria Different-Phenotype (%) [5]: 36%
- Population Mitotic Cells (%) [5]: 68%
- Population Normal (%) [5]: 95%
- Population Pyknosed Nuclei (%) [5]: 8%
- Population Tubulin-Different-Phenotype (%) [5]: 27%
- Total Cell Count [5]: 553
- Population Apoptotic (%) [6]: 37%
- Population Healthy Nuclei (%) [6]: 72%
- Population Hoechst High Intensity Objects (%) [6]: 22%
- Population Mitochondria Different-Phenotype (%) [6]: 52%
- Population Mitotic Cells (%) [6]: 62%
- Population Normal (%) [6]: 77%
- Population Pyknosed Nuclei (%) [6]: 16%
- Population Tubulin-Different-Phenotype (%) [6]: 20%
- Total Cell Count [6]: 281
- Population Apoptotic (%) [7]: 49%
- Population Fragmented Nuclei (%) [7]: 10%
- Population Healthy Nuclei (%) [7]: 73%
- Population Hoechst High Intensity Objects (%) [7]: 12%
- Population Membrane Permeable-Phenotype (%) [7]: 3%
- Population Mitochondria Different-Phenotype (%) [7]: 67%
- Population Mitotic Cells (%) [7]: 50%
- Population Normal (%) [7]: 87%
- Population Pyknosed Nuclei (%) [7]: 15%
- Population Tubulin-Different-Phenotype (%) [7]: 70%
- Total Cell Count [7]: 525
- Population Apoptotic (%) [8]: 68%
- Population Fragmented Nuclei (%) [8]: 11%
- Population Healthy Nuclei (%) [8]: 75%
- Population Hoechst High Intensity Objects (%) [8]: 23%
- Population Membrane Permeable-Phenotype (%) [8]: 0%
- Population Mitochondria Different-Phenotype (%) [8]: 88%
- Population Mitotic Cells (%) [8]: 31%
- Population Normal (%) [8]: 76%
- Population Pyknosed Nuclei (%) [8]: 12%
- Population Tubulin-Different-Phenotype (%) [8]: 68%
- Total Cell Count [8]: 334
- Population Apoptotic (%) [9]: 27%
- Population Fragmented Nuclei (%) [9]: 19%
- Population Healthy Nuclei (%) [9]: 75%
- Population Hoechst High Intensity Objects (%) [9]: 1%
- Population Membrane Permeable-Phenotype (%) [9]: 1%
- Population Mitochondria Different-Phenotype (%) [9]: 22%
- Population Mitotic Cells (%) [9]: 72%
- Population Normal (%) [9]: 98%
- Population Pyknosed Nuclei (%) [9]: 5%
- Population Tubulin-Different-Phenotype (%) [9]: 14%
- Total Cell Count [9]: 901
- Population Apoptotic (%) [10]: 60%
- Population Fragmented Nuclei (%) [10]: 13%
- Population Healthy Nuclei (%) [10]: 80%
- Population Hoechst High Intensity Objects (%) [10]: 7%
- Population Membrane Permeable-Phenotype (%) [10]: 0%
- Population Mitochondria Different-Phenotype (%) [10]: 36%
- Population Mitotic Cells (%) [10]: 39%
- Population Normal (%) [10]: 92%
- Population Pyknosed Nuclei (%) [10]: 6%
- Total Cell Count [10]: 380
- Population Apoptotic (%) [11]: 47%
- Population Fragmented Nuclei (%) [11]: 15%
- Population Healthy Nuclei (%) [11]: 74%
- Population Hoechst High Intensity Objects (%) [11]: 11%
- Population Membrane Permeable-Phenotype (%) [11]: 2%
- Population Mitochondria Different-Phenotype (%) [11]: 60%
- Population Mitotic Cells (%) [11]: 52%
- Population Normal (%) [11]: 88%
- Population Pyknosed Nuclei (%) [11]: 9%
- Population Tubulin-Different-Phenotype (%) [11]: 62%
- Total Cell Count [11]: 754
- Population Apoptotic (%) [12]: 67%
- Population Fragmented Nuclei (%) [12]: 17%
- Population Healthy Nuclei (%) [12]: 72%
- Population Hoechst High Intensity Objects (%) [12]: 22%
- Population Membrane Permeable-Phenotype (%) [12]: 0%
- Population Mitochondria Different-Phenotype (%) [12]: 69%
- Population Mitotic Cells (%) [12]: 32%
- Population Normal (%) [12]: 78%
- Population Tubulin-Different-Phenotype (%) [12]: 58%
- Total Cell Count [12]: 459
